Test results published in ChEMBL document CHEMBL3352483, “Synthesis, structure-activity relationships and biological evaluation of barbigerone analogues as anti-proliferative and anti-angiogenesis agents” (Bioorg Med Chem Lett, 2014).

Legend:
Danio rerio = species on record: Danio rerio; test: Antiangiogenic activity in Flk-1-GFP transgenic zebrafish embryo after 24 hrs; type: functional, organism-based
Procedure, shortened: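 Zebrafish embryos exposed to compound at 1.25 or 2.5 μM, or to vehicle, for 24 h. Read-out is formation of the subintestinal vessel (SIV) basket-like structure, compared with vehicle-treated embryos.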

[1] = Antiproliferative activity against human HCT116 cells after 24 hrs by MTT assay; type: functional, cell-based; details: HCT-116, 24 h
Procedure, shortened: (§1)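 MTT proliferation assay on HUVECs and on HepG2, A375, U251, B16 and HCT116 cells. Results reported as IC50.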

B16 = test: Antiproliferative activity against mouse B16 cells after 24 hrs by MTT assay; type: functional, cell-based; details: B16, 24 h; procedure, shortened: as §1
HUVEC [2] = test: Antiangiogenic activity against HUVEC assessed as inhibition of capillary-like tube formation at 5 uM after 8 hrs by Matrigel assay relative to control; type: functional; details: Homo sapiens
Procedure, shortened: (§2)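 HUVECs (1 × 10^4 cells) suspended in EBM-2 with vehicle or compound at 1.0 or 5.0 μM and plated on Matrigel. Incubated 8 h at 37 °C. Capillary networks photographed at 100× and quantified. Inhibition of tube-like structure formation expressed relative to vehicle group.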

HUVEC [3] = test: Antiangiogenic activity against HUVEC assessed as inhibition of capillary-like tube formation at 1 uM after 8 hrs by Matrigel assay relative to control; type: functional; details: Homo sapiens; procedure, shortened: as §2
HUVEC [4] = test: Antiproliferative activity against HUVEC after 24 hrs by MTT assay; type: functional, cell-based; details: Homo sapiens; procedure, shortened: as §1
HepG2 = test: Antiproliferative activity against human HepG2 cells after 24 hrs by MTT assay; type: functional, cell-based; details: HepG2, 24 h; procedure, shortened: as §1
A-375 = test: Antiproliferative activity against human A375 cells after 24 hrs by MTT assay; type: functional, cell-based; details: A-375, 24 h; procedure, shortened: as §1
U-251 = test: Antiproliferative activity against human U251 cells after 24 hrs by MTT assay; type: functional, cell-based; details: U-251, 24 h; procedure, shortened: as §1
HUVEC [5] = test: Antimigratory activity in HUVEC assessed as migration into wound area at 1 uM after 24 hrs relative to vehicle treated control; type: functional, Homo sapiens
Procedure, shortened: (§3)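 Wound-healing assay. HUVEC monolayers scratched with a pipette, then treated with vehicle or the indicated compound concentrations. Photographs taken at 0 h and 24 h at 50×, and migration rate into the wound calculated. Mean ± SD from three independent experiments.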

HUVEC [6] = test: Antimigratory activity in HUVEC assessed as migration into wound area at 0.5 uM after 24 hrs relative to vehicle treated control; type: functional, Homo sapiens; procedure, shortened: as §3

SMILES | IC50 (B16) [nM] | IC50 (HepG2) [nM] | IC50 (A-375) [nM] | IC50 (U-251) [nM] | inhibition (Danio rerio) | IC50 [1] [nM] | inhibition at 5 µM (HUVEC [2]) [%] | inhibition at 1 µM (HUVEC [3]) [%] | IC50 (HUVEC [4]) [nM] | Activity (HUVEC [5]) [%] | Activity (HUVEC [6]) [%]
COc1cc(OC)c(-c2coc3cc(OCc4cccc(C(F)(F)F)c4)ccc3c2=O)cc1OC | > 10000 | 610 | 1140 | > 10000 | – | 3400 | – | – | > 10000 | – | –
CC1(C)C=Cc2c(ccc3c(=O)c(-c4ccc(Cl)c(C(F)(F)F)c4)coc23)O1 | > 10000 | > 10000 | > 10000 | > 10000 | – | > 10000 | – | – | > 10000 | – | –
COc1cc(OC)c(-c2coc3cc(OCc4cccc(Br)c4)ccc3c2=O)cc1OC | 4400 | 870 | 1120 | > 10000 | – | 1200 | – | – | > 10000 | – | –
COc1ccc(-c2coc3c4c(ccc3c2=O)OC(C)(C)C=C4)cc1 | > 10000 | > 10000 | > 10000 | > 10000 | – | > 10000 | – | – | > 10000 | – | –
CC1(C)C=Cc2c(ccc3c(=O)c(-c4ccc(C#N)cc4)coc23)O1 | > 10000 | > 10000 | > 10000 | > 10000 | – | > 10000 | – | – | > 10000 | – | –
COc1cccc(-c2coc3c4c(ccc3c2=O)OC(C)(C)C=C4)c1 | > 10000 | > 10000 | > 10000 | > 10000 | – | > 10000 | – | – | > 10000 | – | –

These reach a lower IC50 (B16). Values come first.

IC50 (B16) [nM] | IC50 (HepG2) [nM] | IC50 (A-375) [nM] | IC50 (U-251) [nM] | SMILES | inhibition (Danio rerio) | IC50 [1] [nM] | inhibition at 5 µM (HUVEC [2]) [%] | inhibition at 1 µM (HUVEC [3]) [%] | IC50 (HUVEC [4]) [nM] | Activity (HUVEC [5]) [%] | Activity (HUVEC [6]) [%]
1090 | 280 | 1580 | 3500 | COc1cc(OC)c(-c2coc3cc(OCC=C(C)C)ccc3c2=O)cc1OC | Dose-dependent effect | 680 | 88.3 | 78.2 | 3800 | 8.45 | 35.36
1230 | 1770 | 1850 | 4100 | COc1cc(OC)c(-c2coc3c4c(ccc3c2=O)OC(C)(C)C=C4)cc1OC | Dose-dependent effect | 2360 | 65.4 | 23.7 | 7450 | 1.65 | 74.26
2140 | > 10000 | 990 | 980 | COc1cc(OC)c(-c2coc3cc(OCc4ccccc4C#N)ccc3c2=O)cc1OC | – | > 10000 | – | – | > 10000 | – | –
1610 | 1280 | 2100 | 2890 | COc1cc(OC)c(-c2coc3cc(OCc4ccccc4F)ccc3c2=O)cc1OC | – | 2900 | – | – | 4300 | – | –
2280 | 750 | 980 | > 10000 | COc1cc(OC)c(-c2coc3cc(OCc4cccc(Cl)c4)ccc3c2=O)cc1OC | – | 1330 | – | – | > 10000 | – | –
2150 | 1860 | 1360 | 2000 | COc1cc(OC)c(-c2coc3cc(OCc4ccccc4C)ccc3c2=O)cc1OC | – | 2900 | – | – | 4830 | – | –
